Experimental data from ChEMBL document CHEMBL1154126, “Sulforaphane induces cell-cycle arrest and apoptosis in cultured human lung adenocarcinoma LTEP-A2 cells and retards growth of LTEP-A2 xenografts in vivo” (J Nat Prod, 2008).

Legend:
LTEP-A2 = assay: Antiproliferative activity against human LTEP-A2 cells by trypan blue exclusion assay; type: functional, cell-based
How it was run: (§1)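 Suspension-grown LTEP-A2 cells in RPMI 1640 with 20% heat-inactivated bovine serum, penicillin and streptomycin. Exponentially growing cells were added at 400 000 cells/mL to medium with 6.25–50 µM compound. Trypan blue-excluding cells were counted at 3, 24, 48 and 72 h relative to controls. IC50 was interpolated from 24 h dose-response curves. Three independent experiments, mean ± SD.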

[1] = Antiproliferative activity against human LTEP-A2 cells assessed as viable cells at 12.5 uM after 24 hrs by trypan blue exclusion assay; type: functional; conditions: LTEP-A2, 24 h, read-out: Activity; how it was run: as §1
[2] = Antiproliferative activity against human LTEP-A2 cells assessed as viable cells at 25 uM after 24 hrs by trypan blue exclusion assay; type: functional; conditions: LTEP-A2, 24 h, read-out: Activity; how it was run: as §1
[3] = Antiproliferative activity against human LS 174T cells; type: functional, cell-based; conditions: LS174T
OVCAR-3 = assay: Antiproliferative activity against human OVCAR-3 cells; type: functional, cell-based
[4] = Antiproliferative activity against human LTEP-A2 cells after 24 hrs by trypan blue exclusion assay; type: functional, cell-based; conditions: LTEP-A2, 24 h; how it was run: as §1
Jurkat = assay: Antiproliferative activity against human lymphoblastoid cells using annexin-V FITC and PI staining by flow cytometry
DU-145 = assay: Antiproliferative activity against human DU145 cells assessed as viable cells after 24 hrs; conditions: DU-145, 24 h

S=C=NCCc1ccccc1 [PHENETHYLISOTHIOCYANATE]
Activity (LTEP-A2): Dose-dependent effect
viability at 12.5 µM [1]: 12%
viability at 25 µM [2]: 81%
IC50 [3]: 7 µM
IC50 (OVCAR-3): 23.2 µM
IC50 [4]: 20 µM

C[S+]([O-])CCCCN=C=S (stereo not given) [SULFORAPHANE]
IC50 (Jurkat): 3.8 µM
IC50 (DU-145): 10 µM
IC50 [3]: 95 µM
IC50 [4]: 6.25 µM
